Measured values taken from PubChem BioAssay.
Records with an inconclusive call do not appear.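 How the source made its calls, unless noted: active means viability increase at or above a cutoff of the median across tested compounds plus 3 SD (cut at about 8.5% in these data, passing the limit was not always enough); inconclusive means some gains above the cutoff, reason not given; inactive means the rest.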

Assays:
[1] = S. cerevisiae growth inhibition in permissive medium (OD615), pilot counter-assay for S. cerevisiae lifespan shortening project, permissive growth control (AID 705;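 active means growth inhibition above 25% in both replicates, a cutoff set 3 SD above the mean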); conditions: OD615, 24 h, at 10 µM, hits give high values
Procedure, shortened: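 assay system = Saccharomyces cerevisiae strain carrying genetically modified DeaD replicative-lifespan system | technique = absorbance (optical density) at 615 nm | buffer or medium = permissive raffinose/galactose medium | timing = cells pre-grown 4 h, then 24 h compound exposure, 30 °C humidified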

[2] = S. cerevisiae growth inhibition in restrictive medium, OD615, pilot screen, restrictive growth control, yeast lifespan reduction project (AID 706;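 active means growth inhibition above a set limit, 3 SD over mean compound inhibition, in both replicates, cut at about 43% in these data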;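 further: modified DeaD lifespan yeast strain shifted to restrictive glucose medium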); conditions: OD615, 48 h, at 10 µM, hits give high values
Procedure, shortened: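 System: modified S. cerevisiae. Buffer or medium: CSMM-D glucose medium. Incubation: 4 h pre-growth plus 48 h compound exposure, 30 °C. Detection: absorbance (optical density) measured at 615 nm.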

[3] = doxorubicin toxicity protection in MRP-1 cells – H69AR cells, CellTiter-Glo, duplicate, MRP-1 activator project, pilot screen (AID 807); conditions: H69AR viability with doxorubicin, CellTiter-Glo luminescence; at 10 µM; hits give high values;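 further: compound pretreatment 18-22 h then 72 h combined with doxorubicin; 0% = doxorubicin alone and 100% = vehicle without doxorubicin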
[4] = viability of HCT116 without oncogenic beta-catenin – human colon tumor cells, pilot screen (AID 823;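 active means cell viability at or below a set limit in both duplicate runs, the limit being the all-compound median minus 4 SD, cut at about 23% in these data, passing the limit was not always enough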;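 further: 0% = wells killed by 20 µM Hyamine and 100% = untreated DMSO cell wells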); conditions: HCT116 beta-catenin knockout viability, CellTiter-Glo, 60 h; at 10 µM; hits give low values
[5] = viability of PTEN-null HCT116 cells – cell-based, HCT116 clonal line, CellTiter-Glo, pilot screen (AID 824;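 active means viability at or below 27.92% in each of two runs, the all-compound median minus 4 SD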;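 further: 0% = 20 µM Hyamine control and 100% = vehicle cell control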); conditions: HCT116 PTEN-deleted viability, 60 h, at 10 µM, hits give low values
[6] = RAM pathway blockade in budding yeast – dse1pr::URA3 reporter, 5-FOA selection, pilot screen (AID 869;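 active means inhibition over a set limit, the all-compound mean plus 3 SD, in both replicate runs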;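 further: 0% = DMSO wells with no growth and 100% = 10 µM 1-NA-PP1 with full growth; RAM network block rescues cells from 5-FOA so hits raise OD615 growth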); conditions: S. cerevisiae dse1pr::URA3 5-FOA growth, OD615, 2 d; at 10 µM; hits give high values; strain carries analog-sensitive mutant Cbk1 kinase
[7] = RAM signaling pathway blockade in yeast – S. cerevisiae, Pdr1DBD-CYC8 efflux-inhibited sensitized strain, primary screen (AID 1298;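 active means RAM network inhibition above 8.4% in each of two replicates, 3 SD over the compound average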;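 further: 0% = DMSO untreated cells without growth and 100% = 10 µM 1-NA-PP1 full growth; higher means more yeast growth rescued from 5-FOA killing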); conditions: S. cerevisiae cbk1-as DSE1-URA3 strain, 5-FOA growth OD615, 2 d; at 50 µM; hits give high values

Cc1cc2oc(C(=O)Nc3cccnc3)c(C)c2cc1C
inactive: growth inhibition [1] 7.22% | growth inhibition [2] 6.46% | viability increase [3] -1.32% | viability [4] 90.1% | viability [5] 87% | inhibition [6] 0.52% | RAM network inhibition [7] 1.77%

O=C(NC1CCCCCCC1)c1cnccn1
inactive: growth inhibition [1] 0.775% | growth inhibition [2] 10.4% | viability increase [3] -0.43% | viability [4] 103% | viability [5] 93.7% | inhibition [6] 1.72% | RAM network inhibition [7] 1.71%

O=C(CSc1nc2sc3c(c2c(=O)n1-c1ccccc1)CCCC3)NCc1ccco1
inactive: growth inhibition [1] -7.07% | growth inhibition [2] -5.03% | viability increase [3] -7.21% | viability [4] 53.7% | viability [5] 53.8% | inhibition [6] 3.98% | RAM network inhibition [7] 6.12%

Cc1cc(N2CCC(N(C)C3CCCC3)CC2)nc2cc(O)ccc12
inactive: growth inhibition [1] -8.33% | growth inhibition [2] -9.98% | viability increase [3] -7.96% | viability [4] 53.9% | viability [5] 53.7% | inhibition [6] 2.4% | RAM network inhibition [7] 2.21%

CCSc1nnc(NC(=O)c2ccccc2)s1
inactive: growth inhibition [1] -19.1% | growth inhibition [2] 0.02% | viability increase [3] 1.94% | viability [4] 95.2% | viability [5] 98.7% | inhibition [6] 1.25% | RAM network inhibition [7] 4.7%

COc1ccc(Cl)cc1N(CC(=O)Nc1ccc2c(c1)OCCO2)S(C)(=O)=O
inactive: growth inhibition [1] -2.33% | growth inhibition [2] 0.055% | viability increase [3] -2.78% | viability [4] 92.7% | viability [5] 89.4% | inhibition [6] 3.33% | RAM network inhibition [7] 2.8%

O=C(CCCC(=O)OCC(F)(F)C(F)F)Nc1nccs1
inactive: growth inhibition [1] -7.96% | growth inhibition [2] 8.98% | viability increase [3] -0.61% | viability [4] 101% | viability [5] 102% | inhibition [6] 1.56% | RAM network inhibition [7] -0.01%

Cc1ccc2oc(=O)c3cnn(CC(=O)N(CCC(C)C)Cc4ccco4)c3c2c1
inactive: growth inhibition [1] -4.76% | growth inhibition [2] -1.21% | viability increase [3] -3.21% | viability [4] 88.5% | viability [5] 87.3% | inhibition [6] 0.29% | RAM network inhibition [7] 5.23%

O=c1cc(CSc2nnc(-c3ccccc3)o2)c2ccccc2[nH]1
inactive: growth inhibition [1] -4.87% | growth inhibition [2] -3.43% | viability increase [3] 0.91% | viability [4] 99.2% | viability [5] 102% | inhibition [6] 2.32% | RAM network inhibition [7] 6.08%

CCCc1cc(C(=O)Nc2cc(Br)ccc2O)no1
inactive: growth inhibition [1] -4.99% | growth inhibition [2] -3.92% | viability increase [3] -4.83% | viability [4] 89% | viability [5] 88.1% | inhibition [6] 2.76% | RAM network inhibition [7] 5.97%

C=CCOn1c(=O)c(C)[n+]([O-])c2ccccc21
inactive: growth inhibition [1] -11.6% | growth inhibition [2] -14.3% | viability increase [3] -0.5% | viability [4] 105% | viability [5] 98.2% | inhibition [6] -0.085% | RAM network inhibition [7] 5.63%

O=C(NCc1ccccc1Cl)c1cnc2n(c1=O)CCS2
inactive: growth inhibition [1] 3.67% | growth inhibition [2] 0.685% | viability increase [3] -0.78% | viability [4] 99.9% | viability [5] 96.9% | inhibition [6] 0.995% | RAM network inhibition [7] -0.68%

CC(=O)c1ccc(NC(=O)C2CCCN2S(=O)(=O)c2cccc3cccnc23)cc1 (stereo not drawn)
inactive: growth inhibition [1] -11.2% | growth inhibition [2] -8.78% | viability increase [3] -1.7% | viability [4] 98.1% | viability [5] 95.8% | inhibition [6] 0.505% | RAM network inhibition [7] 5.11%

O=C(Cn1cc2c(n1)CCCC2)N1CCc2ccccc21
inactive: growth inhibition [1] -7.55% | growth inhibition [2] 9.02% | viability increase [3] -2.04% | viability [4] 66% | viability [5] 77.4% | inhibition [6] 2.28% | RAM network inhibition [7] -1.03%

Cc1nc(-c2ccc3c(c2)OCO3)cs1
inactive: growth inhibition [1] -3.71% | growth inhibition [2] -1.42% | viability increase [3] 0.2% | viability [4] 102% | viability [5] 101% | inhibition [6] 1.68% | RAM network inhibition [7] 2.38%

CCC(CO)N=CC1=C(O)C(C(=O)c2ccccc2)CCC1=O (stereo not drawn)
inactive: growth inhibition [1] -10.4% | growth inhibition [2] -14.8% | viability increase [3] 1.63% | viability [4] 96.5% | viability [5] 105% | inhibition [6] 0.62% | RAM network inhibition [7] 2.38%

CC(C)(C)c1nnc2sc(SCC(=O)c3cccs3)nn2c1=O
inactive: growth inhibition [1] -4.01% | growth inhibition [2] -13.1% | viability increase [3] -6% | viability [4] 71.1% | viability [5] 81.8% | inhibition [6] 2.62% | RAM network inhibition [7] 5.25%

COc1ccc(NC(=O)N(CCC(C)C)C(C)c2ccccn2)c(OC)c1 (stereo not drawn)
inactive: growth inhibition [1] -5% | growth inhibition [2] 7.73% | viability increase [3] -3.52% | viability [4] 79.2% | viability [5] 85.6% | inhibition [6] 1.11% | RAM network inhibition [7] 3.79%

CCOC(=O)c1ccc2nc(NC(=O)C(C)C)sc2c1
inactive: growth inhibition [1] -10.9% | growth inhibition [2] -10.6% | viability increase [3] -6.61% | viability [4] 78.6% | viability [5] 80% | inhibition [6] 1.98% | RAM network inhibition [7] 0.06%

CCOC(=O)C1CCCN(c2c(Nc3cccc(C)c3)c(=O)c2=O)C1 (stereo not drawn)
inactive: growth inhibition [1] -6.7% | growth inhibition [2] 2.08% | viability increase [3] -2.71% | viability [4] 104% | viability [5] 93.2% | inhibition [6] -0.555% | RAM network inhibition [7] 2.72%

CCCSc1nnc(Cn2c(=O)sc3ccccc32)n1-c1ccccc1
inactive: growth inhibition [1] -9.77% | growth inhibition [2] 3.11% | viability increase [3] 1.4% | viability [4] 92.6% | viability [5] 81.3% | inhibition [6] 3.3% | RAM network inhibition [7] 11%

CCOC(=O)Cc1csc(NC(=O)COc2ccc(OC)cc2)n1
inactive: growth inhibition [1] -22.4% | growth inhibition [2] -8.99% | viability increase [3] -2.2% | viability [4] 97.2% | viability [5] 92.2% | inhibition [6] 1.89% | RAM network inhibition [7] 0.64%

COc1cc2c(=O)n(Cc3ccccc3)c(=O)n(CC(=O)NCC3CCCO3)c2cc1OC (stereo not drawn)
inactive: growth inhibition [1] -2.89% | growth inhibition [2] -0.925% | viability increase [3] -0.67% | viability [4] 97.9% | viability [5] 94.1% | inhibition [6] 2.3% | RAM network inhibition [7] 3.29%

CC(C)Nc1ncnc2c1cnn2-c1ccc(Cl)cc1
inactive: growth inhibition [1] 5.42% | growth inhibition [2] -5.25% | viability increase [3] -3.14% | viability [4] 83.3% | viability [5] 72.6% | inhibition [6] 1.14% | RAM network inhibition [7] -0.94%

CC(NC(=O)c1ccco1)C(c1cccs1)N1CCOCC1 (stereo not drawn)
inactive: growth inhibition [1] -6.95% | growth inhibition [2] 7.38% | viability increase [3] -2.37% | viability [4] 101% | viability [5] 99.5% | inhibition [6] 0.88% | RAM network inhibition [7] 1.38%

CCOCCn1c(COc2ccccc2)nc2ccccc21
inactive: growth inhibition [1] -6.72% | growth inhibition [2] 1.93% | viability increase [3] -2.53% | viability [4] 83.8% | viability [5] 81.9% | inhibition [6] 1.88% | RAM network inhibition [7] 6.89%

CCC(C)Nc1ncnc2c1cnn2Cc1ccc(Cl)cc1 (stereo not drawn)
inactive: growth inhibition [1] -13.7% | growth inhibition [2] -18.8% | viability increase [3] 6.18% | viability [4] 85.5% | viability [5] 86.7% | inhibition [6] -0.295% | RAM network inhibition [7] 2.14%

CCCCSc1nnc(C)c(=O)[nH]1
inactive: growth inhibition [1] -8.76% | growth inhibition [2] -12.2% | viability increase [3] -0.85% | viability [4] 97.6% | viability [5] 102% | inhibition [6] 1.26% | RAM network inhibition [7] 7.32%

COC(=O)c1cc2c(s1)-c1ccccc1OC2
inactive: growth inhibition [1] -11.1% | growth inhibition [2] 4.14% | viability increase [3] -4.57% | viability [4] 101% | viability [5] 95.7% | inhibition [6] 1.39% | RAM network inhibition [7] 3.14%

O=C1C2C(c3ccccc3)C=CC(c3ccccc3)C2C(=O)N1CCO (stereo not drawn)
inactive: growth inhibition [1] -10.9% | growth inhibition [2] -8.43% | viability increase [3] -3.35% | viability [4] 94.7% | viability [5] 95.3% | inhibition [6] 0.33% | RAM network inhibition [7] 4.03%

O=C(Nc1nccs1)C12CC3CC(C1)CC(C(=O)Nc1nccs1)(C3)C2
inactive: growth inhibition [1] 1.86% | growth inhibition [2] 28.3% | viability increase [3] -2.85% | viability [4] 75.3% | viability [5] 78.7% | inhibition [6] 1.25% | RAM network inhibition [7] 2.5%

CCOc1ccc(N2C(=O)CC(Sc3nc(C)cc(C)n3)C2=O)cc1 (stereo not drawn)
inactive: growth inhibition [1] -3.95% | growth inhibition [2] 1.55% | viability increase [3] -1.4% | viability [4] 108% | viability [5] 98.9% | inhibition [6] 0.24% | RAM network inhibition [7] 3.27%

COc1ccc(NC(C)=O)cc1NC(=O)CSc1nnc(-c2cccnc2)n1C
inactive: growth inhibition [1] -5.75% | growth inhibition [2] -0.47% | viability increase [3] -0.83% | viability [4] 104% | viability [5] 100% | inhibition [6] 0.485% | RAM network inhibition [7] 1.19%

COc1ccccc1NC(=O)CCNC(=O)Cn1ccc2ccccc2c1=O
inactive: growth inhibition [1] -12.7% | growth inhibition [2] -11.8% | viability increase [3] -1.84% | viability [4] 96.6% | viability [5] 93.3% | inhibition [6] 0.74% | RAM network inhibition [7] 3.6%
